The source made the active and inactive calls. The rule behind the calls is not given here.
What was measured:
Format in all cases: functional
[1] = Antioxidant activity against hydroperoxyl radical assessed as inhibition time at 2.97 uM by Briggs-Rauscher method
How it was run: (§1)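 Briggs–Rauscher oscillating reaction run under acidic conditions (pH ca. 2). Read-out is the inhibitory phase induced in the oscillations.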

[2] = Antioxidant activity against hydroperoxyl radical assessed as inhibition time at 1.48 uM by Briggs-Rauscher method; how it was run: as §1
[3] = Antioxidant activity against ABTS radical assessed as trolox equivalent by TEAC assay
How it was run: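 TEAC assay run at pH 7.4 against the ABTS radical cation. Trolox served as standard, with activity expressed relative to it.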

[4] = Antioxidant activity against hydroperoxyl radical assessed as resorcinol equivalent by Briggs-Rauscher method
How it was run: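 Briggs–Rauscher oscillating reaction run at acidic pH (ca. 2), using resorcinol as standard. Activity is expressed relative to resorcinol from the inhibitory phase of the oscillations.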

[5] = Antioxidant activity against hydroperoxyl radical assessed as inhibition time at 2.25 uM by Briggs-Rauscher method; how it was run: as §1
[6] = Antioxidant activity against hydroperoxyl radical assessed as inhibition time at 3.71 uM by Briggs-Rauscher method; how it was run: as §1
[7] = Antioxidant activity against hydroperoxyl radical assessed as inhibition time at 3.34 uM by Briggs-Rauscher method; how it was run: as §1

## COc1cc(C2(c3cc(OC)c(N)cc3OC)C(=O)Nc3ccccc32)c(OC)cc1N
[1]
  TIME: 0.24 h
[2]
  TIME: 0.154 h
[3]
  Activity: 1.4 mM
[4]
  Activity: 1.28 µM
[5]
  TIME: 0.216 h
[6]
  TIME: 0.296 h
[7]
  TIME: 0.269 h

## COc1ccc(OC)c(NC(=O)C(=O)c2ccccc2NC(C)=O)c1
[3]
  Activity: inactive
[4]
  Activity: inactive
